# In the M2OR odorant receptor database:
# Key:
# Settings in all cases: stereoisomer not certain
# [1] = molecular target: T1, Or5k16 (Mus musculus) (UniProt Q7TS48)
# T1 sequence (whole entry): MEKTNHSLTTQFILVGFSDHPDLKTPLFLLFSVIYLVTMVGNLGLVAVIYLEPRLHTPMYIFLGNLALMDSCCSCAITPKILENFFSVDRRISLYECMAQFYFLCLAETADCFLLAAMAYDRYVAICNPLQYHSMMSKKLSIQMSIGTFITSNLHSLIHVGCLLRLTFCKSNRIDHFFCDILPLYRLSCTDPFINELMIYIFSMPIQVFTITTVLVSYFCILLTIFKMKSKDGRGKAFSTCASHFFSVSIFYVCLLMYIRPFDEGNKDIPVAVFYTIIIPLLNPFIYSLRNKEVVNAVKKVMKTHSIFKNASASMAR
# Summary of the method: (§1)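 Values were gathered from published papers (main text and supplementary material), with extra details requested from the original authors when needed, and checked for typos and inconsistencies. Each receptor–molecule pair is called responsive (active) if the original authors judged the measured signal statistically different from baseline, and non-responsive (inactive) otherwise. Assay methods varied by source, often transient mammalian cell-line luciferase assays. Recorded details include cell line, G-protein, co-transfected protein and tags.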
# [2] = molecular target: T2, Or2c1 (Mus musculus) (UniProt P23275)
# T2 sequence (whole entry): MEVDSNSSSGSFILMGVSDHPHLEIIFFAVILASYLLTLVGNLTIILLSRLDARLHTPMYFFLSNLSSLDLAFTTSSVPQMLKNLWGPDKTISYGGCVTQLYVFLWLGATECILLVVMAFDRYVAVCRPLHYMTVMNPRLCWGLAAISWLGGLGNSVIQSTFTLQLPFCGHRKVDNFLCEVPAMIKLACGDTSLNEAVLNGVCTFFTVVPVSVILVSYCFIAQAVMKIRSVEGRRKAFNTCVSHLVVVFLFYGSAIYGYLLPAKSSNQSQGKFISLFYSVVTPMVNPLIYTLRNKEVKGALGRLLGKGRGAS
# Summary of the method: as §1
# [3] = molecular target: T3, Or5ar1 (Mus musculus) (UniProt Q8VGS3)
# T3 sequence (whole entry): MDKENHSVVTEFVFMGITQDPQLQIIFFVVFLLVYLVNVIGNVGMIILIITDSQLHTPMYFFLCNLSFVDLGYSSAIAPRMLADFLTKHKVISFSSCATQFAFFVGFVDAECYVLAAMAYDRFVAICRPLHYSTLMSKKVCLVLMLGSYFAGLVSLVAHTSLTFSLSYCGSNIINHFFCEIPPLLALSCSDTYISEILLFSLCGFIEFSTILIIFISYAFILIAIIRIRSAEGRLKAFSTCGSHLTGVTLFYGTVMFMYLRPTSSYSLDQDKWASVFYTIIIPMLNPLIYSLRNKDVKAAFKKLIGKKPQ
# Summary of the method: as §1
# [4] = molecular target: T4, Or5p57 (Mus musculus) (UniProt Q8VEZ0)
# T4 sequence (whole entry): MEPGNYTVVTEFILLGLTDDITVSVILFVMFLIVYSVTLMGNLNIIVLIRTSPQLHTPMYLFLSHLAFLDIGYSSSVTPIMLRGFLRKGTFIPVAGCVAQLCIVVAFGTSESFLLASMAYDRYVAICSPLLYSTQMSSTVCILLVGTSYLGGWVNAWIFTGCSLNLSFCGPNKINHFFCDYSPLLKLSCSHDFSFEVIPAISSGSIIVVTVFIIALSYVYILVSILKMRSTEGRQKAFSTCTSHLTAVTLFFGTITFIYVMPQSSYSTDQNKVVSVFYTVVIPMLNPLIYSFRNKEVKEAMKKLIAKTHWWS
# Summary of the method: as §1
# [5] = molecular target: T5, Or5p80 (Mus musculus) (UniProt Q8VG42)
# T5 sequence (whole entry): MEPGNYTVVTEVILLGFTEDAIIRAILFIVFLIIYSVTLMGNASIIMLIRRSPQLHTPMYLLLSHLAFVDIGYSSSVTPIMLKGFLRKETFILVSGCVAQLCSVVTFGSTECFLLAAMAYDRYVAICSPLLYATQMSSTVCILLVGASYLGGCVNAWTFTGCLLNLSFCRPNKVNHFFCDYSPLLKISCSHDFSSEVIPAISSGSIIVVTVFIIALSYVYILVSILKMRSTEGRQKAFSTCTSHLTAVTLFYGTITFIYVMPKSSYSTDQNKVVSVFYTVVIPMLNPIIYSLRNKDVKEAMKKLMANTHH
# Summary of the method: as §1
# [6] = molecular target: T6, Or7a40 (Mus musculus) (UniProt Q9JHB2)
# T6 sequence (whole entry): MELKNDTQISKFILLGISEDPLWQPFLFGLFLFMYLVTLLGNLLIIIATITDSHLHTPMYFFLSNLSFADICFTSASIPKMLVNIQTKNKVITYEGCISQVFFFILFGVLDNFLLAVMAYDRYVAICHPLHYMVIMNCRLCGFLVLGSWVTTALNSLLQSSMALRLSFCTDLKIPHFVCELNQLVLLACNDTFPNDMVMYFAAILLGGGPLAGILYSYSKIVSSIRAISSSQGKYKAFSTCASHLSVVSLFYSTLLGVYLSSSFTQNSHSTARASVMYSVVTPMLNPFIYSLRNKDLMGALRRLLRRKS
# Summary of the method: as §1
# [7] = molecular target: T7, Or5an6 (Mus musculus) (UniProt Q8VFV4)
# T7 sequence (whole entry): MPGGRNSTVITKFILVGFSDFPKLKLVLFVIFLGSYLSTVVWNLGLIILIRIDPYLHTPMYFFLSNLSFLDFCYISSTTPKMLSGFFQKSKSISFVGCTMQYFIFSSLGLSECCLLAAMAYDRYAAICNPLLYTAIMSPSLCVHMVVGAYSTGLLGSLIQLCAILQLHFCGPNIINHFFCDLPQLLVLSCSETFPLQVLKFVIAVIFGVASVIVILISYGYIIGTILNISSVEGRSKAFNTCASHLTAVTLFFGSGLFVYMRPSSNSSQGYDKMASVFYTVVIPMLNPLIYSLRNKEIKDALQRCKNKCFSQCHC
# Summary of the method: as §1
# [8] = molecular target: T8, Or1m1 (Mus musculus) (UniProt Q8VFM9)
# T8 sequence (whole entry): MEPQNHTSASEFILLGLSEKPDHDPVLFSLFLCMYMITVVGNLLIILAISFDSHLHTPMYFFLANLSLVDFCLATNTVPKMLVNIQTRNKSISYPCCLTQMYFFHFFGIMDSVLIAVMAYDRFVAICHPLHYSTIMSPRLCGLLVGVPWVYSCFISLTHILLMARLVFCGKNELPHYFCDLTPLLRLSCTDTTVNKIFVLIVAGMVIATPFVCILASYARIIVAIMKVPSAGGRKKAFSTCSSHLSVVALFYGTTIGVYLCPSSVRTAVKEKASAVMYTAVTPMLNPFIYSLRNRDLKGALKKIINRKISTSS
# Summary of the method: as §1
# [9] = molecular target: Or8b3 (Mus musculus) (UniProt Q60886)
# Summary of the method: as §1
# Chain of Or8b3 (Mus musculus) (Q60886 whole entry): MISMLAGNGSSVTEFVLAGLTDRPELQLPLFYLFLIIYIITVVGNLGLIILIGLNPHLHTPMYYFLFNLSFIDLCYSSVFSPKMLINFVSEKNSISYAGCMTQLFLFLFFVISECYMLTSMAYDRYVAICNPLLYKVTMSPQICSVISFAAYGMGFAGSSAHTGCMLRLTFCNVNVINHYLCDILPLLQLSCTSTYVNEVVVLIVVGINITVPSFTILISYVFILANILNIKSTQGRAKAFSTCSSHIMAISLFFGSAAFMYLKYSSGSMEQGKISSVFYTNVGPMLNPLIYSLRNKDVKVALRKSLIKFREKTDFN
compound,measurement,setting,value
C=Cc1cnccn1,odorant receptor agonist call,[1],inactive
CCCCCCC(=O)[O-].[H+],odorant receptor agonist call,[2],inactive
same,odorant receptor agonist call,[3],inactive
same,odorant receptor agonist call,[4],inactive
same,odorant receptor agonist call,[5],inactive
same,odorant receptor agonist call,[6],inactive
CCCCOC(=O)C(C)OC(=O)CCC (stereo not given),odorant receptor agonist call,[2],inactive
same,odorant receptor agonist call,[3],inactive
same,odorant receptor agonist call,[5],inactive
same,odorant receptor agonist call,[6],inactive
COC1=C(C)OC(C)C1=O (stereo not given),odorant receptor agonist call,[1],inactive
O=C1CCCCCCCCCCCCCC1,odorant receptor agonist call,[7],active
O=C1CCCCCCCCCC1,odorant receptor agonist call,[7],inactive
CC(=O)c1cnccn1,odorant receptor agonist call,[1],inactive
CCC(C(=O)O)c1ccccc1 (stereo not given),odorant receptor agonist call,[2],inactive
same,odorant receptor agonist call,[3],inactive
same,odorant receptor agonist call,[5],inactive
same,odorant receptor agonist call,[6],inactive
O=C1C=CCCCCCCCCCCCCO1,odorant receptor agonist call,[7],active
CCC(=O)OCC(C)(C)OC(C)C1CCCC(C)(C)C1 (stereo not given),odorant receptor agonist call,[7],active
O=C(O)CCCCCBr,odorant receptor agonist call,[8],inactive
same,odorant receptor agonist call,[3],inactive
same,odorant receptor agonist call,[4],inactive
CCc1nccnc1C(C)=O,odorant receptor agonist call,[1],inactive
CCc1nccnc1C,odorant receptor agonist call,[1],inactive
O=C1CCCCCCCCC1,odorant receptor agonist call,[7],active
O=C1CCCC=CCCCCCCCCCC1,odorant receptor agonist call,[7],active
CC1CC=CCCCCCCCCC(=O)C1 (stereo not given),odorant receptor agonist call,[7],active
O=C1CCCCCC=CCCCCCCCCO1,odorant receptor agonist call,[7],active
Cc1cnccn1,odorant receptor agonist call,[1],inactive
CCc1nccnc1OC,odorant receptor agonist call,[1],inactive
O=c1ccc2ccccc2o1,odorant receptor agonist call,[2],inactive
same,odorant receptor agonist call,[3],inactive
same,odorant receptor agonist call,[5],active
same,odorant receptor agonist call,[6],inactive
same,odorant receptor agonist call,[9],active
COc1nccnc1C(C)C,odorant receptor agonist call,[8],inactive
same,odorant receptor agonist call,[3],inactive
same,odorant receptor agonist call,[1],inactive
O=C1CCCCCCC=CCCCCCCC1,odorant receptor agonist call,[7],active
CC(=O)c1nccnc1C,odorant receptor agonist call,[1],inactive
CCc1nccnc1CC,odorant receptor agonist call,[8],inactive
same,odorant receptor agonist call,[3],inactive
same,odorant receptor agonist call,[1],inactive
COc1nccnc1CC(C)C,odorant receptor agonist call,[1],inactive
CC1CCc2nccnc21 (stereo not given),odorant receptor agonist call,[1],inactive
CCCCCO,odorant receptor agonist call,[2],inactive
same,odorant receptor agonist call,[3],inactive
same,odorant receptor agonist call,[4],inactive
same,odorant receptor agonist call,[5],inactive
same,odorant receptor agonist call,[6],inactive
COc1cnccn1,odorant receptor agonist call,[8],inactive
same,odorant receptor agonist call,[3],inactive
same,odorant receptor agonist call,[1],inactive
CCc1cnc(C)c(C)n1,odorant receptor agonist call,[1],active
Cc1nccnc1C,odorant receptor agonist call,[1],inactive
CC1C(C)(C)C2=C(C(=O)CCC2)C1(C)C (stereo not given),odorant receptor agonist call,[7],inactive
CCCCCCCCCCCCCC(C)=O,odorant receptor agonist call,[7],active
CCCCCCCC(=O)CCCCCCC,odorant receptor agonist call,[7],active
CC1CCCCCCCCCCCC(=O)C1 (stereo not given),odorant receptor agonist call,[7],active
